Results: ChEMBL document CHEMBL4364265, “Oridonin derivatives as potential anticancer drug candidates triggering apoptosis through mitochondrial pathway in the liver cancer cells” (Eur J Med Chem, 2019)
Active and inactive are the calls of the source. No cut-off for these calls is given here.

Legend:
PLC-PRF-5 [1] = assay: Antiproliferative activity against human PLC/PRF/5 cells incubated for 72 hrs by CCK8 cells; assay type: functional, cell-based; details: PLC-PRF-5, 72 h
PLC-PRF-5 [2] = assay: Induction of cell cycle arrest in human PLC/PRF/5 cells assessed as accumulation at G1 phase at 0.25 uM incubated for 24 hrs by PI staining based flow cytometric analysis (reference value: 34.78%); assay type: functional
PLC-PRF-5 [3] = assay: Induction of cell cycle arrest in human PLC/PRF/5 cells assessed as accumulation at S phase at 0.5 uM incubated for 24 hrs by PI staining based flow cytometric analysis (reference value: 42.03%); assay type: functional
PLC-PRF-5 [4] = assay: Induction of cell cycle arrest in human PLC/PRF/5 cells assessed as accumulation at G2 phase at 0.5 uM incubated for 24 hrs by PI staining based flow cytometric analysis (reference value: 18.05%); assay type: functional
PLC-PRF-5 [5] = assay: Induction of cell cycle arrest in human PLC/PRF/5 cells assessed as accumulation at S phase at 1 uM incubated for 24 hrs by PI staining based flow cytometric analysis (reference value: 42.03%); assay type: functional
PLC-PRF-5 [6] = assay: Induction of cell cycle arrest in human PLC/PRF/5 cells assessed as accumulation at G2 phase at 1 uM incubated for 24 hrs by PI staining based flow cytometric analysis (reference value: 18.05%); assay type: functional
HepG2 [7] = assay: Induction of cell cycle arrest in human HepG2 cells assessed as accumulation at G2 phase at 0.25 uM incubated for 24 hrs by PI staining based flow cytometric analysis (reference value: 25.55%); assay type: functional
HepG2 [8] = assay: Induction of cell cycle arrest in human HepG2 cells assessed as accumulation at G1 phase at 1 uM incubated for 24 hrs by PI staining based flow cytometric analysis (reference value: 37.06%); assay type: functional
PLC-PRF-5 [9] = assay: Induction of apoptosis in human PLC/PRF/5 cells assessed as live cells at 0.25 uM incubated for 24 hrs by annexin V staining based cell counting method (reference value: 88.95%); assay type: functional
PLC-PRF-5 [10] = assay: Induction of apoptosis in human PLC/PRF/5 cells assessed as live cells at 0.5 uM incubated for 24 hrs by annexin V staining based cell counting method (reference value: 88.95%); assay type: functional
PLC-PRF-5 [11] = assay: Induction of apoptosis in human PLC/PRF/5 cells assessed as late apoptotic cells at 0.5 uM incubated for 24 hrs by annexin V staining based cell counting method (reference value: 4.81%); assay type: functional
PLC-PRF-5 [12] = assay: Induction of apoptosis in human PLC/PRF/5 cells assessed as early apoptotic cells at 1 uM incubated for 24 hrs by annexin V staining based cell counting method (reference value: 5.65%); assay type: functional
PLC-PRF-5 [13] = assay: Induction of apoptosis in human PLC/PRF/5 cells assessed as necrotic cells at 1 uM incubated for 24 hrs by annexin V staining based cell counting method (reference value: 0.59%); assay type: functional
HepG2 [14] = assay: Induction of apoptosis in human HepG2 cells assessed as live cells at 0.25 uM incubated for 24 hrs by annexin V staining based cell counting method (reference value: 87.35%); assay type: functional
HepG2 [15] = assay: Induction of apoptosis in human HepG2 cells assessed as early apoptotic cells at 0.25 uM incubated for 24 hrs by annexin V staining based cell counting method (reference value: 3.60%); assay type: functional
HepG2 [16] = assay: Induction of apoptosis in human HepG2 cells assessed as early apoptotic cells at 0.5 uM incubated for 24 hrs by annexin V staining based cell counting method (reference value: 3.60%); assay type: functional
HepG2 [17] = assay: Induction of apoptosis in human HepG2 cells assessed as live cells at 1 uM incubated for 24 hrs by annexin V staining based cell counting method (reference value: 87.35%); assay type: functional
HepG2 [18] = assay: Induction of apoptosis in human HepG2 cells assessed as necrotic cells at 1 uM incubated for 24 hrs by annexin V staining based cell counting method (reference value: 3.40%); assay type: functional
HepG2 [19] = assay: Induction of mitochondrial membrane potential loss in human HepG2 cell incubated for 24 hrs by JC1 staining based fluorescence microscopic method; assay type: functional
Outline: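 Cells seeded in 12-well plates, cultured 12 h, treated 24 h (0, 0.25, 0.5, 1 µM). After a PBS wash, stained with JC-1 in medium for 20 min at 37 °C and washed three times. Red aggregate and green monomer fluorescence were imaged by fluorescence microscopy; the red/green ratio was taken; three independent experiments.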

HepG2 [20] = assay: Induction of ROS generation in human HepG2 cells at 1 uM by DCFH-DA staining-based flow cytometric analysis relative to control; assay type: functional
Outline: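 Cells were treated with 0, 0.25, 0.5 or 1 µM compound, stained with 10 µM DCFH-DA for 20 min at 37 °C, washed three times, resuspended in PBS and read by flow cytometry. Data are mean ± SD of three independent experiments.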

HepG2 [21] = assay: Induction of apoptosis in human HepG2 cells assessed as increase in cytochrome c protein expression level at 0.25 to 1.25 uM incubated for 24 hrs by Western blot analysis; assay type: functional, cell-based
Outline: (§1)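 Cells were treated 24 h in DMEM with 0, 0.25, 0.5, 1.0 or 1.25 µM compound. Adherent and floating cells were lysed in RIPA on ice and protein measured by BCA. Equal protein was run on 7.5–12.5% SDS-PAGE and transferred to PVDF. Membranes were blocked in 5% milk/PBST, incubated with primary antibody overnight at 4 °C, and detected by ECL.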

PLC-PRF-5 [22] = assay: Induction of apoptosis in human PLC/PRF/5 cells assessed as increase in cytochrome c protein expression level at 0.25 to 1.25 uM incubated for 24 hrs by Western blot analysis; assay type: functional, cell-based; outline: as §1
HepG2 [23] = assay: Induction of apoptosis in human HepG2 cells assessed as upregulation of cleaved PARP protein expression level incubated for 24 hrs by Western blot analysis; assay type: functional, cell-based; outline: as §1
PLC-PRF-5 [24] = assay: Induction of apoptosis in human PLC/PRF/5 cells assessed as upregulation of cleaved caspase 3 protein expression level incubated for 24 hrs by Western blot analysis; assay type: functional, cell-based
Outline: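 After 24 h exposure (0, 0.25, 0.5, 1.0 and 1.25 µM), adherent plus floating cells collected, lysed in RIPA on ice 30 min, protein quantified by BCA; equal protein run on 7.5–12.5% SDS gels, transferred to PVDF, blocked 30 min in 5% milk/PBST, primary antibody overnight at 4 °C, ECL detection.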

HepG2 [25] = assay: Induction of apoptosis in human HepG2 cells assessed as change in p53 protein expression level at 0.25 to 1.25 uM incubated for 24 hrs by Western blot analysis; assay type: functional, cell-based; outline: as §1
PLC-PRF-5 [26] = assay: Antitumour activity against human PLC/PRF/5 cells xenografted in nude mouse assessed as tumour growth inhibition at 10 mg/kg, iv administrated once every 3 days for 4 weeks; assay type: functional, organism-based
Outline: (§2)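 PLC/PRF/5 xenograft. 2 × 10^7 cells in 0.2 mL saline were injected s.c. into the right forelimb of nude mice. At about 120 mm3, mice were randomized into 3 groups of 6 and dosed i.v. at 10 mg/kg once every three days for 4 weeks. Vehicle was 10% N-methylpyrrolidone/12% Tween-80/78% saline. Volume (a×b²/2) and body weight were recorded daily, and tumors were excised and weighed at the end.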

PLC-PRF-5 [27] = assay: Antitumour activity against human PLC/PRF/5 cells xenografted in nude mouse assessed as reduction in tumour weight at 10 mg/kg, iv administrated once every 3 days for 4 weeks relative to control; assay type: functional; design: scale not given: the % may be the effect or the level left; outline: as §2

C=C1C(=O)[C@]23[C@H](OC(=O)/C=C/c4ccc(OC)cc4)[C@H]1CC[C@H]2[C@@]12CO[C@]3(O)[C@@H](O)[C@@H]1C(C)(C)CC[C@@H]2O
IC50 (PLC-PRF-5 [1]): 780 nM | Activity (PLC-PRF-5 [2]): 37.17% | Activity (PLC-PRF-5 [3]): 39.83% | Activity (PLC-PRF-5 [4]): 13.58% | Activity (PLC-PRF-5 [5]): 43.13% | Activity (PLC-PRF-5 [6]): 6.11% | Activity (HepG2 [7]): 24.78% | Activity (HepG2 [8]): 42.33% | Activity (PLC-PRF-5 [9]): 80.53% | Activity (PLC-PRF-5 [10]): 64.3% | Activity (PLC-PRF-5 [11]): 18.84% | Activity (PLC-PRF-5 [12]): 29.39% | Activity (PLC-PRF-5 [13]): 0.45% | Activity (HepG2 [14]): 81.95% | Activity (HepG2 [15]): 5.3% | Activity (HepG2 [16]): 8.95% | Activity (HepG2 [17]): 53.4% | Activity (HepG2 [18]): 4.1% | Activity (HepG2 [19]): Dose-dependent effect | fold change (FC) (HepG2 [20]): 3 | Activity (HepG2 [21]): Active | Activity (PLC-PRF-5 [22]): Active | Activity (HepG2 [23]): Dose-dependent effect | Activity (PLC-PRF-5 [24]): Dose-dependent effect | Activity (HepG2 [25]): inactive | TGI (PLC-PRF-5 [26]): Active | Activity (PLC-PRF-5 [27]): 38.1%
